According to paper PMC8341804 (RSC Chemical Biology, 2021):

Experiments:
PC-3 cells [1] = test: PMA induced cytoskeletal remodeling assay; type: cell-based; settings: PC-3, serum starved 24 h, 5 μM peptide 4 h, 500 nM PMA 45 min
[2] = molecular target: Protein kinase C alpha type (Homo sapiens, UniProt P17252); test: Proteomic mass spectrometry of biotin-streptavidin pulldown; type: binding; settings: 5 µM biotin labeled peptide, A549 lysate, LC-MS/MS
How it was run: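 Cell lysates were incubated for four hours with 5 μM biotin-labeled test compound or the corresponding scrambled control, with DMSO-treated lysate as negative control. Streptavidin–agarose beads were used for pulldown, and the eluates were analysed by mass spectrometry.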

PKC = PKC substrate phosphorylation assay; type: cell-based; settings: serum starved PC-3, 1, 2.5, 5 μM peptide 4 h, PMA 5 min; n = 3
How it was run: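 Serum-starved PC-3 cells were exposed to the test compound (1, 2.5 or 5 μM) or DMSO vehicle for 4 h. A catalytic PKC inhibitor reference was given at 500 nM for 90 min. Cells were then stimulated with 500 nM PMA for 5 min, harvested and analysed by western blot for PKC substrate phosphorylation; n = 3.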

PC-3 cells [3] = test: Peptide uptake assay; type: cell-based; settings: 5 μM FAM-labeled peptide, 4 h, fixed cells, fluorescence microscopy
How it was run: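 PC-3 cells were incubated with 5 μM 5(6)-carboxyfluorescein-labeled test compound for four hours, then imaged by fluorescence microscopy to assess intracellular distribution.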

Substance | cell morphology after PMA stimulation (phase contrast) (PC-3 cells [1]) | Present in pulldown: Protein kinase C alpha type (PRKCA) [2] | phosphorylated PKC substrates (anti-PKC p-Serine substrate western blot) (PKC) | cellular uptake / cell permeability (PC-3 cells [3])
(5/6 FAM) - β-Ala - KAS(Nle)LCFKRRK*AAK*LK (sidechain bridge or staple) [CSTAD5] | predominantly maintained a flat, elongated morphology | present | dose dependent reduction | considerable permeation
(5/6 FAM) - β-Ala - KAS(Nle)LCFKRRKK*AKA*K (sidechain bridge or staple) [CSTAD6] | predominantly maintained a flat, elongated morphology |  | dose dependent reduction | considerable permeation
